{"source": "ChEMBL document CHEMBL1129245", "about": "“N-heteroaryl-2-phenyl-3-(benzyloxy)piperidines: a novel class of potent orally active human NK1 antagonists” (J Med Chem, 1996)", "key": {"[1]": {"test_system": "Rattus norvegicus", "test": "Inhibition of […] of the rat after intravenous administration", "format": "functional", "settings": "read-out: ID50 (the source's name)", "method_in_brief": "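Rats given test compound intravenously. Plasma extravasation in the dura mater measured, n = 8-10. ID50 reported in mg/kg iv.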"}, "[2]": {"test_system": "Cavia porcellus", "test": "Inhibition of SP- induced dermal guinea pig after peroral administration", "format": "functional", "settings": "read-out: ID50 (the source's name)", "method_in_brief": "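Guinea pigs dosed orally with antagonist, then challenged 1 h later with intradermal substance P. Vascular leakage measured as extravasation of Evans blue dye. ID50 (mg/kg po) taken from dose-response data, 5-12 animals per data point.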"}, "[3]": {"species_on_record": "Oryctolagus cuniculus", "test": "Displacement of [3H]diltiazem from rabbit skeletal muscle calcium channel", "format": "tissue-based", "settings": "Muscle tissue"}, "[4]": {"target": "Substance-P receptor (Homo sapiens, UniProt P25103)", "sequence (P25103 whole entry)": "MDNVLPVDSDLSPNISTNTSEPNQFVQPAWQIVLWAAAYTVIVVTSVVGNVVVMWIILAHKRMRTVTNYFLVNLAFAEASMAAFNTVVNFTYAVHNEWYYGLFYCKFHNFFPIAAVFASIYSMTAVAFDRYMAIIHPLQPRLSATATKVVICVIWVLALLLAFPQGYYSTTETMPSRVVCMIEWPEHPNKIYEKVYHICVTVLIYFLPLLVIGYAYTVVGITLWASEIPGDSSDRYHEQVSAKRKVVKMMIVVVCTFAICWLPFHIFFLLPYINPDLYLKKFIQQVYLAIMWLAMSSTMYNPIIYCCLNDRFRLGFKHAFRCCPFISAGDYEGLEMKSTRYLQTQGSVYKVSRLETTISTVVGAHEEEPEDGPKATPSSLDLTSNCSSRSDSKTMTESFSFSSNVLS", "test": "Displacement of [125 I]-Tyr8 SP from the cloned human Tachykinin receptor 1 expressed in CHO cells", "format": "cell-based"}}}
{"compound": "COc1ccccc1CN[C@H]1CCCN[C@H]1c1ccccc1", "note": "[CP-99994]", "values": [{"measurement": "ED50", "setting": "[1]", "result": 0.052, "unit": "mg/kg"}, {"measurement": "ED50", "setting": "[2]", "result": 1.6, "unit": "mg/kg"}, {"measurement": "Binding affinity", "setting": "[3]", "result": 4, "unit": "µM"}]}
{"compound": "FC(F)(F)c1cc(CO[C@H]2CCCN(Cc3ncc[nH]3)[C@H]2c2ccccc2)cc(C(F)(F)F)c1", "values": [{"measurement": "IC50", "setting": "[4]", "result": 530, "unit": "pM"}, {"measurement": "Binding affinity", "setting": "[3]", "result": 2.06, "unit": "µM"}]}
{"compound": "FC(F)(F)c1cc(CO[C@H]2CCCN(Cc3nc[nH]n3)[C@H]2c2ccccc2)cc(C(F)(F)F)c1", "values": [{"measurement": "ED50", "setting": "[1]", "result": 0.008, "unit": "mg/kg"}, {"measurement": "ED50", "setting": "[2]", "result": 0.4, "unit": "mg/kg"}, {"measurement": "Binding affinity", "setting": "[3]", "result": "> 100", "unit": "µM"}]}
{"compound": "FC(F)(F)c1cc(CO[C@H]2CCCN(Cc3ccco3)[C@H]2c2ccccc2)cc(C(F)(F)F)c1", "values": [{"measurement": "IC50", "setting": "[4]", "result": 36000, "unit": "pM"}]}
{"compound": "FC(F)(F)c1cc(CO[C@H]2CCCN(Cc3cnc[nH]3)[C@H]2c2ccccc2)cc(C(F)(F)F)c1", "values": [{"measurement": "IC50", "setting": "[4]", "result": 900, "unit": "pM"}]}
{"compound": "FC(F)(F)c1cc(CO[C@H]2CCCN(Cc3nn[nH]n3)[C@H]2c2ccccc2)cc(C(F)(F)F)c1", "values": [{"measurement": "Binding affinity", "setting": "[3]", "result": "> 5", "unit": "µM"}]}
{"compound": "FC(F)(F)c1cc(CO[C@H]2CCCN(Cc3nnco3)[C@H]2c2ccccc2)cc(C(F)(F)F)c1", "values": [{"measurement": "IC50", "setting": "[4]", "result": 970, "unit": "pM"}, {"measurement": "Binding affinity", "setting": "[3]", "result": 10, "unit": "µM"}]}
